Data on 14 compounds can be found in PubChem BioAssay.

In general, inhibition refers to the change of the read-out against control, counted positive when it falls. Usually viability stands for a read-out of living cells in per cent, often relative to untreated cells.

The source made the active and inactive calls.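 Rule for the calls, unless noted: active = viability at or below 10% of carrier control in both of two separate runs; inconclusive = viability at or below 10% in only one of the two runs; inactive = the rest.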

Assay [1] has as its target Pantothenate synthetase (Mycobacterium tuberculosis (strain ATCC 25618 / H37Rv)) (UniProt P9WIL5). Briefly: Coupled enzyme confirmation of inhibitors against recombinant Mtb PanC (AID 375; call rule not given here;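 note: 0% = full reaction with vehicle and 100% = no enzyme background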). The settings on record: coupled enzyme assay; at 10 µM, stronger effect = higher value.
Assay [2] can be described thus: Her2 expression decrease, cell viability multiplex – SKBR3 breast tumor cells, AlphaScreen, ATP viability, primary screen (AID 461;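 active = Her2 level under about 52% in both replicate screens, with viability over 70% of control, limit read from the data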;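 for Her2 level: lower value means less Her2 protein in the cells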;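 for viability: percent of carrier control wells set as 100% viability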). The conditions noted are these: SKBR3 Her2 protein level, 18-24 h, measured here: SKBR3 viability, ATP luminescence, at 10 µM. A general note: Bead proximity is the source of the signal in Alpha formats.
Assay [3] deals with Receptor tyrosine-protein kinase erbB-2 (Homo sapiens) (UniProt P04626). The assay is described as above. The conditions noted are these: 18-24 h, at 10 µM, stronger effect = lower value.
Receptor tyrosine-protein kinase erbB-2 (Homo sapiens), sequence (P04626 whole entry, looked up): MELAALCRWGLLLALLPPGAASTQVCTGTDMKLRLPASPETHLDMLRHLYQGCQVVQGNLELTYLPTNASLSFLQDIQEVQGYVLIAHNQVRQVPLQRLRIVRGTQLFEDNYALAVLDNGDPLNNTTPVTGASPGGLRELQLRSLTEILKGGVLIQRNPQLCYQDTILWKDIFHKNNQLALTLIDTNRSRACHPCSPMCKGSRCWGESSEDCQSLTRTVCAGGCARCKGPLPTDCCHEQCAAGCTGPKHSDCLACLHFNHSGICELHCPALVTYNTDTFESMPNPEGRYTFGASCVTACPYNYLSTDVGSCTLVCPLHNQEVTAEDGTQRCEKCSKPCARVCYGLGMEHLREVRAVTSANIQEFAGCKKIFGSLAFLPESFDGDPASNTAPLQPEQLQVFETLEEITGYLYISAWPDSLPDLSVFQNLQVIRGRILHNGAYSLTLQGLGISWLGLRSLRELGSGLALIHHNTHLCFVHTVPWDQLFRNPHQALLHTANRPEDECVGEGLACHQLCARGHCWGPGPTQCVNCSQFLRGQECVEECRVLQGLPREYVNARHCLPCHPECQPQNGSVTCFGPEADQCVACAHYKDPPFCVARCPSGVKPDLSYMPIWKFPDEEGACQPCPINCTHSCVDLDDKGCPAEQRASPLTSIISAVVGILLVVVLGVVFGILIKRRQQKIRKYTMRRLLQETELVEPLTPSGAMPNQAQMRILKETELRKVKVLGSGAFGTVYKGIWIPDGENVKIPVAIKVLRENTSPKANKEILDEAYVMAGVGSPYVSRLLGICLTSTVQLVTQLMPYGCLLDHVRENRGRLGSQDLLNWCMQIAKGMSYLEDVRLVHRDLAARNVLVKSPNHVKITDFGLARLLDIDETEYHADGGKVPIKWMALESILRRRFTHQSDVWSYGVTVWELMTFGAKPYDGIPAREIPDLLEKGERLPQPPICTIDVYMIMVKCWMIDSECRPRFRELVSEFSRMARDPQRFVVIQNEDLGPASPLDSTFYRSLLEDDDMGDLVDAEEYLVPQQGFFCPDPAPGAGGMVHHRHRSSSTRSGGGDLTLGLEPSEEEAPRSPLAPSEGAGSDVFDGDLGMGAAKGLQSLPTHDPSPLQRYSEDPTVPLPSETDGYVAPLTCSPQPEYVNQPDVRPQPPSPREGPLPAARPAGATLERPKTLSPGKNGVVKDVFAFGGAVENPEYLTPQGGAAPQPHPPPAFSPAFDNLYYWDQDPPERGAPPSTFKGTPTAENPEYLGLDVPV
Assay [4] is described as follows: reduced viability of SK-BR-3 breast cancer cells – cell-based, 24 h, human, pilot screen (AID 572).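 Note: compound exposure lasted between 18 and 24 h rather than exactly 24 h; 100% = carrier-treated control wells.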 The settings on record: SK-BR-3 viability, CellTiter-Glo luminescence, at 10 µM, stronger effect = lower value. Background: Cellular ATP, detected with luciferase, serves as a proxy for viable cell number.
A short description of assay [5]: HUVEC growth inhibition – cell-based, human, primary screen (AID 575;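 active = viability at or below 30% in both replicate assays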;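 note: 100% = median of untreated cell wells with 0.1% DMSO on each plate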). The conditions noted are these: HUVEC proliferation, CellTiter-Glo luminescence, 72 h; at 10 µM; stronger effect = lower value. The method in brief:
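Timing: 72 h treatment at 37 °C; material: HUVEC primary cells; technique: CellTiter-Glo luminescence measuring cellular ATP; controls: vehicle and MePR control wells; measure: percent of median DMSO-control luminescence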

A short description of assay [6]: H69AR cell proliferation blockers – human, duplicate replicates, primary screen (AID 580;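 active = viability at or under a set limit in both replicates, limit being median viability minus 3 SD, cut at about 48% in these data, passing the limit was not always enough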;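 note: 100% = mean luminescence of untreated wells and 0% = no signal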). The conditions noted are these: H69AR lung tumor cells viability, ATP luminescence, 72 h; at 10 µM; stronger effect = lower value.
A short description of assay [7]: MRP1 drug-resistance reversers in H69AR cells – cell-based, doxorubicin co-treatment, pilot screen (AID 601;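 active = viability loss from added drug above about 55%, and viability with drug at most 40%, in both replicates, limit read from the data, passing the limit was not always enough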). The conditions noted are these: CellTiter-Glo, 72 h, at 10 µM; for differential viability (reversal): stronger effect = higher value.
Assay [8] is described as follows: yeast transport mutant growth inhibition pilot in 384-well plates, post-Golgi transport modulator project (AID 636; in the data active = inhibition above about 31%). The conditions noted are these: absorbance 615 nm, about 18 h, stronger effect = higher value.
Assay [9] is described as follows: growth suppression of yeast trafficking mutant, preliminary HTS, modulators of trafficking downstream of Golgi apparatus project, 1536-format plate, OD 615 nm (AID 637; in the data active = inhibition above about 30%). The settings on record: yeast transport mutant growth, absorbance 615 nm, 18 h; stronger effect = higher value.
[10] abbreviates: H69AR cells + 2 uM doxorubicin, measured here: viability with 2 uM doxorubicin, stronger effect = lower value.
The mark [11] stands for this setting: H69AR cells, compound alone cytotoxicity.

Pantothenate synthetase (Mycobacterium tuberculosis (strain ATCC 25618 / H37Rv)), sequence (P9WIL5 whole entry, looked up): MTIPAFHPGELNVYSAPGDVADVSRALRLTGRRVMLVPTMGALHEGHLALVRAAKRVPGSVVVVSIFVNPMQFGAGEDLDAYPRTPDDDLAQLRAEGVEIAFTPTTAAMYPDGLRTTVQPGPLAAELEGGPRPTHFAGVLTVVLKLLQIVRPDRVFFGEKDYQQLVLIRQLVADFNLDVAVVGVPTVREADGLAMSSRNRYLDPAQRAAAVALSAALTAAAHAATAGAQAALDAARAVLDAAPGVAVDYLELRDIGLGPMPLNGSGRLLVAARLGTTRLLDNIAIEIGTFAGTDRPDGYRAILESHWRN

As for `C=CCn1c(O)c(C=NCCN(C)C)c(=O)[nH]c1=O`, the inhibition was 0% (inactive) in assay [1], -0.39% (inactive) in assay [8] and -0.98% (inactive) in assay [9]. Also, the viability in assay [2] was 97.5%; in assay [4], 97.5% (inactive); in assay [5], 110% (inactive); in [6] it was 97.2% (inactive); in assay [7] (setting [10]) it was 94.1%; in [7] (setting [11]) it was 97.2%. Moreover, the Her2 level in assay [3] is 108% (inactive). Moreover, the differential viability (reversal) in assay [7] (H69AR cells + 2 uM doxorubicin) is 3.12% (inactive).

For the compound `O=C1CC[C@@]2(O)[C@H]3Cc4ccc(O)c5c4[C@@]2(CCN3CC2CC2)[C@H]1O5`, the inhibition was 4% (inactive) in [1], 0.26% (inactive) in [8] and 2.17% (inactive) in assay [9]. Further, the viability in [4] is 95% (inactive); in assay [5] it was 90.6% (inactive); in assay [6], 99.5% (inactive); in assay [7] (setting [10]) it was 88.6%; in [7] (setting [11]) it was 99.5%. For the same compound, the differential viability (reversal) in [7] (H69AR cells + 2 uM doxorubicin) is 11% (inactive).

For the compound `O=C(NCc1ccccn1)c1ccccc1Cl`, the inhibition is 0% (inactive) in [1], -7.95% (inactive) in [8] and 0.63% (inactive) in assay [9]. The viability in assay [2] was 91.5%; in [4], 91.5% (inactive); in [5] it was 91.2% (inactive); in assay [6], 98% (inactive); in assay [7] (setting [10]), 81.5%; in [7] (setting [11]), 98%. Also, the Her2 level in assay [3] was 76.5% (inactive). For the same compound, the differential viability (reversal) in assay [7] (H69AR cells + 2 uM doxorubicin) is 16.5% (inactive).

As for `O=c1[nH]c(=O)n(Cc2ccco2)c(O)c1C=NCCCn1ccnc1`, the inhibition in assay [1] is 0% (inactive); in assay [8], 0.77% (inactive); in assay [9], -3.33% (inactive). For the same compound, the viability in [2] is 88.5%; in assay [4], 88.5% (inactive); in [5], 93.5% (inactive); in assay [6] it was 95.2% (inactive); in [7] (setting [10]), 94.8%; in [7] (setting [11]), 95.2%. The Her2 level in [3] is 104% (inactive). For the same compound, the differential viability (reversal) in assay [7] (H69AR cells + 2 uM doxorubicin) was 0.33% (inactive).

As for `CN1CCC(OC(=O)C2c3ccccc3Oc3ccccc32)CC1`, the inhibition was 2% (inactive) in assay [1], -0.39% (inactive) in assay [8] and -5.16% (inactive) in [9]. For the same compound, the viability is 96.5% in assay [2]; 96.5% (inactive) in assay [4]; 64.3% (inactive) in [5]; 86.4% (inactive) in assay [6]; 85.5% in assay [7] (setting [10]); 86.4% in assay [7] (setting [11]). The Her2 level in assay [3] is 96% (inactive). Moreover, the differential viability (reversal) in assay [7] (H69AR cells + 2 uM doxorubicin) is 0.945% (inactive).

Turning to `C#C[C@]1(O)CC[C@H]2[C@@H]3CCC4=CC(=O)CC[C@]4(C)[C@H]3CC[C@@]21C`, the inhibition in assay [1] is 4% (inactive); in assay [8] it was -1.69% (inactive); in assay [9], 11.2% (inactive). The viability in assay [4] is 101% (inactive); in [5] it was 91.6% (inactive); in [6], 91.3% (inactive); in assay [7] (setting [10]) it was 105%; in assay [7] (setting [11]), 91.3%. In addition, the differential viability (reversal) in assay [7] (H69AR cells + 2 uM doxorubicin) was -13.7% (inactive).

Turning to `O=C(c1ccc(CS(=O)(=O)c2ccccc2)o1)N1CCC2(CC1)OCCO2`, the inhibition was 0% (inactive) in [1], -2.11% (inactive) in [8] and -2.73% (inactive) in [9]. Further, the viability in assay [2] is 90%; in [4], 90% (inactive); in assay [5], 96.5% (inactive); in [6], 85% (inactive); in assay [7] (setting [10]), 92%; in [7] (setting [11]), 85%. In addition, the Her2 level in assay [3] was 112% (inactive). In addition, the differential viability (reversal) in assay [7] (H69AR cells + 2 uM doxorubicin) was -6.95% (inactive).

With `Cc1nn(Cc2ccccc2Cl)c(Cl)c1C(=O)OCC(=O)NCc1ccco1`, the inhibition in assay [1] is 0% (inactive); in assay [8], -3.2% (inactive); in assay [9] it was -0.82% (inactive). Also, the viability in assay [2] was 85%; in assay [4] it was 85% (inactive); in [5], 98.6% (inactive); in assay [6] it was 85.6% (inactive); in [7] (setting [10]), 92.3%; in [7] (setting [11]), 85.6%. Moreover, the Her2 level in assay [3] was 76% (inactive). The differential viability (reversal) in assay [7] (H69AR cells + 2 uM doxorubicin) is -6.68% (inactive).

In the case of `COc1cc(C2NCc3ccccc3-n3cccc32)ccc1O` (stereo not given), the inhibition in assay [1] is 0% (inactive); in [8], -5.79% (inactive); in assay [9], -1.27% (inactive). For the same compound, the viability was 104% in [2]; 104% (inactive) in [4]; 105% (inactive) in [5]; 101% (inactive) in [6]; 90.9% in assay [7] (setting [10]); 101% in assay [7] (setting [11]). Moreover, in [3], the Her2 level was 102% (inactive). The differential viability (reversal) in assay [7] (H69AR cells + 2 uM doxorubicin) is 9.64% (inactive).

Consider `CCCNC(=O)c1c(N)n(Cc2ccc3c(c2)OCO3)c2nc3ccccc3nc12`, for which the inhibition in assay [1] is 0% (inactive); in assay [8], -3.2% (inactive); in assay [9], 0.66% (inactive). In addition, the viability in [4] is 102% (inactive); in [5], 21.8% (active); in assay [6], 43.8% (active); in assay [7] (setting [10]), 36.8%; in assay [7] (setting [11]) it was 43.8%. Moreover, the differential viability (reversal) in assay [7] (H69AR cells + 2 uM doxorubicin) is 6.99% (inactive).

On to `Cc1ccc2nc(N3CCN(C)CC3)[nH]c2c1`, for which the results for the inhibition in assay [1], in [8] and in assay [9] were 0% (inactive), 1.64% (inactive) and -1.13% (inactive), respectively. Further, the viability is 111% (inactive) in assay [4]; 90.4% (inactive) in assay [5]; 93.6% (inactive) in [6]; 91.5% in assay [7] (setting [10]); 93.6% in assay [7] (setting [11]). Moreover, the differential viability (reversal) in [7] (H69AR cells + 2 uM doxorubicin) is 2.07% (inactive).

With `CC(C)[C@@]1(NC(=O)[C@@H]2C=C3c4cccc5[nH]cc(c45)C[C@H]3N(C)C2)O[C@@]2(O)[C@@H]3CCCN3C(=O)[C@H](Cc3ccccc3)N2C1=O`, the inhibition in assay [1] was 3% (inactive); in assay [8] it was -0.13% (inactive); in assay [9], 16.8% (inactive). For the same compound, the viability in assay [4] was 103% (inactive); in [5] it was 89% (inactive); in assay [6] it was 90.5% (inactive); in [7] (setting [10]) it was 101%; in assay [7] (setting [11]), 90.5%. In addition, the differential viability (reversal) in assay [7] (H69AR cells + 2 uM doxorubicin) is -9.99% (inactive).

On to `O=c1[nH]c(=O)n(-c2cccc3ccccc23)c(O)c1C=NCCCn1ccnc1`, for which the inhibition is 0% (inactive) in [1], -5.21% (inactive) in assay [8] and 1.27% (inactive) in assay [9]. Besides, the viability in assay [4] was 63% (inactive); in assay [5], 101% (inactive); in assay [6], 102% (inactive); in assay [7] (setting [10]), 92%; in [7] (setting [11]) it was 102%. Also, the differential viability (reversal) in [7] (H69AR cells + 2 uM doxorubicin) was 10% (inactive).

Turning to `CCOCC(=O)NC1CCSC1=O` (stereo not given), the inhibition in [1] was 0% (inactive); in [8], -9.45% (inactive); in [9] it was 5.16% (inactive). The viability in [4] is 74% (inactive); in assay [5], 99.4% (inactive); in assay [6] it was 93.8% (inactive); in [7] (setting [10]), 93.6%; in [7] (setting [11]) it was 93.8%. Moreover, in [7] (H69AR cells + 2 uM doxorubicin), the differential viability (reversal) was 0.265% (inactive).
